Reference: ChEMBL document CHEMBL4325838, “Norbornane-based cationic antimicrobial peptidomimetics targeting the bacterial membrane” (Eur J Med Chem, 2018)
Converted amounts (≈) assume the structure as drawn.

Assays:
[1] = Drug localization in methicillin-resistant Staphylococcus aureus subsp. aureus Rosenbach ATCC 43300 at 10 ug/ml after 20 mins by confocal microscopic analysis; type: ADME
In short: (§1)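 MRSA ATCC 43300 was grown overnight in LB broth at 37 °C with gentle shaking, then incubated 20 min at 37 °C with 10 µg/mL fluorescent compound in LB. Cells were fixed in 4% paraformaldehyde for 20 min, wet-mounted on slides and imaged by confocal microscopy.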

[2] = Drug localization in […] Escherichia coli ATCC 25922 at 10 ug/ml after 20 mins by confocal microscopic analysis; type: ADME
In short: (§2)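 E. coli ATCC 25922 was grown overnight in LB broth at 37 °C with gentle shaking. Cells were exposed to 10 µg/mL fluorescent compound in LB for 20 min at 37 °C. Localisation was imaged by confocal microscopy, including 3D rendering.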

[3] = Drug localization in peripheral region of methicillin-resistant Staphylococcus aureus subsp. aureus Rosenbach ATCC 43300 at 10 ug/ml after 20 mins by confocal microscopic analysis; type: ADME; in short: as §1
Escherichia coli [4] = assay: Antibacterial activity against Escherichia coli ATCC 25922 after 18 to 20 hrs by broth microdilution assay; type: functional
In short: (§3)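 Bacteria grown overnight at 37 °C with shaking in nutrient broth or Mueller-Hinton broth (MHB). Cultures were diluted 50-fold in MHB and grown 1.5–3 h to mid-log phase, then set at 5×10^5 CFU/mL final. Compounds were 2-fold serially diluted, final 32 to 0.015 µg/mL, 1% DMSO. […] Two independent experiments of n = 2 (n = 4).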

[5] = Cytotoxicity against HEK293 cells after 24 hrs by resazurin dye-based fluorescence analysis; type: cell-based; conditions: human
In short: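 HEK293 cells were seeded at 3000/well in DMEM with 10% FBS and attached for 24 h at 37 °C, 5% CO₂. A compound concentration series was applied for 24 h. Resazurin was added at 10 µM for 2 h and fluorescence read at ex/em 560/590. Results are average percentage of control ± SD of duplicate wells.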

Staphylococcus aureus [6] = assay: Antibacterial activity against methicillin-resistant Staphylococcus aureus ATCC 43300 assessed as zone of inhibition at 50 ug/disc after 20 hrs by disk diffusion assay; type: functional; conditions: ATCC 43300, 20 h, read-out: IZ
In short: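 Disk diffusion, 50 µg compound per disk. Bacterial suspensions were adjusted to 0.5 McFarland in 0.9% NaCl and swabbed onto nutrient agar plates. Controls were a 10 µg colistin sulphate disk, 10 µL DMSO, and a plate swabbed with saline from the dispenser.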

Pseudomonas aeruginosa [7] = assay: Antibacterial activity against Pseudomonas aeruginosa ATCC 27853 assessed as zone of inhibition at 50 ug/disc after 20 hrs by disk diffusion assay; type: functional; conditions: ATCC 27853, 20 h, read-out: IZ
In short: (§4)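 Disks loaded with 50 µg compound. Isolate suspensions were adjusted to 0.5 McFarland in 0.9% NaCl and swabbed onto nutrient agar plates, with zones of inhibition measured. Controls: 10 µg colistin sulphate disk, 10 µL DMSO, and a plate swabbed with saline from the dispenser.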

Pseudomonas aeruginosa [8] = assay: Antibacterial activity against Pseudomonas aeruginosa ATCC 27853 after 18 to 20 hrs by broth microdilution assay; type: functional; in short: as §3
Staphylococcus aureus [9] = assay: Antibacterial activity against glycopeptide-intermediate resistant Staphylococcus aureus NARSA NRS17 after 18 to 20 hrs by broth microdilution assay
[10] = Drug localization in peripheral region of […] Escherichia coli ATCC 25922 at 10 ug/ml after 20 mins by confocal microscopic analysis; type: ADME; in short: as §2
Klebsiella pneumoniae [11] = assay: Antibacterial activity against multidrug-resistant Klebsiella pneumoniae ATCC 700603 after 18 to 20 hrs by broth microdilution assay; type: functional
In short: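 Strains were grown overnight at 37 °C with shaking in nutrient broth or MHB, diluted 50-fold in MHB and grown 1.5–3 h to mid-log. Compounds were 2-fold serially diluted in MHB at 32 to 0.015 µg/mL final (1% DMSO) with 5×10^5 CFU/mL. […] Two independent experiments of n = 2 (n = 4).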

Staphylococcus aureus [12] = assay: Antibacterial activity against glycopeptide-intermediate/methicillin-resistant Staphylococcus aureus NARSA NRS1 after 18 to 20 hrs by broth microdilution assay
Cryptococcus neoformans = assay: Antifungal activity against Cryptococcus neoformans H99 ATCC 208821 after 18 to 20 hrs by broth microdilution assay; type: functional; conditions: var. grubii H99 ATCC 208821
Acinetobacter baumannii [13] = assay: Antibacterial activity against Acinetobacter baumannii ATCC 19606 after 18 to 20 hrs by broth microdilution assay; type: functional; conditions: ATCC 19606 = CIP 70.34 = JCM 6841; in short: as §3
Candida albicans = assay: Antifungal activity against Candida albicans ATCC 90028 after 18 to 20 hrs by broth microdilution assay; type: functional
Staphylococcus aureus [14] = assay: Antibacterial activity against vancomycin-resistant Staphylococcus aureus NARSA VRS10 after 18 to 20 hrs by broth microdilution assay
Klebsiella pneumoniae [15] = assay: Antibacterial activity against Klebsiella pneumoniae ATCC 13883 assessed as zone of inhibition at 50 ug/disc after 20 hrs by disk diffusion assay; type: functional; conditions: ATCC 13883, 20 h, read-out: IZ; in short: as §4
Staphylococcus aureus [16] = assay: microbe, parasite or virus in culture; conditions: ATCC 43300
Streptococcus pneumoniae = assay: microbe, parasite or virus in culture; conditions: ATCC 700677
Acinetobacter baumannii [17] = assay: Antibacterial activity against Acinetobacter baumannii ATCC 19606 assessed as zone of inhibition at 50 ug/disc after 20 hrs by disk diffusion assay; type: functional; conditions: ATCC 19606 = CIP 70.34 = JCM 6841, 20 h, read-out: IZ; in short: as §4
Enterococcus faecium = assay: Antibacterial activity against Enterococcus faecium ATCC 700221 assessed as zone of inhibition at 50 ug/disc after 20 hrs by disk diffusion assay; type: functional; conditions: ATCC 700221, 20 h, read-out: IZ; in short: as §4
Staphylococcus aureus [18] = assay: Antibacterial activity against methicillin-resistant Staphylococcus aureus ATCC 43300 after 20 hrs by micro-broth dilution assay; type: functional; conditions: ATCC 43300, 20 h
Escherichia coli [19] = assay: Antibacterial activity against Escherichia coli ATCC 25922 after 20 hrs by micro-broth dilution assay; type: functional; conditions: ATCC 25922, 20 h
Pseudomonas aeruginosa [20] = assay: Antibacterial activity against Pseudomonas aeruginosa ATCC 27853 after 20 hrs by micro-broth dilution assay; type: functional; conditions: ATCC 27853, 20 h

SMILES	Drug uptake [2]	MIC (Escherichia coli [4])	CC50 at 24 h [5]	MIC (Pseudomonas aeruginosa [8])	MIC (Staphylococcus aureus [9])	MIC (Klebsiella pneumoniae [11])	MIC (Staphylococcus aureus [12])	MIC (Cryptococcus neoformans)	MIC (Acinetobacter baumannii [13])	MIC (Candida albicans)	MIC (Staphylococcus aureus [14])	MIC (Staphylococcus aureus [16])	MIC (Streptococcus pneumoniae)	other results
CCCN1C(=O)c2cccc3c(N)ccc(c23)C1=O	Active													Drug uptake [1]: Active
CCCNc1ccc([N+](=O)[O-])c2nonc12	Active													Drug uptake [3]: Active
Cl.Cl.N=C(N)NCCNC(=O)[C@@H]1[C@@H]2C[C@@H]([C@H]3OC(CCCCCCCCCCCNc4ccc([N+](=O)[O-])c5nonc45)O[C@@H]23)[C@H]1C(=O)NCCNC(=N)N (some centres undefined)	Active	8 µg/mL	> 50 µg/mL	32 µg/mL	1 µg/mL	> 32 µg/mL	4 µg/mL	4 µg/mL	32 µg/mL	16 µg/mL	0.5 µg/mL	1 µg/mL	1 µg/mL	zone of inhibition at 50 µg/disc (Staphylococcus aureus [6]): 9 mm; Drug uptake [3]: Active; zone of inhibition at 50 µg/disc (Pseudomonas aeruginosa [7]): 9 mm; Drug uptake [1]: Active; Drug uptake [10]: Active; zone of inhibition at 50 µg/disc (Klebsiella pneumoniae [15]): 8.5 mm
OC(Cn1cncn1)(Cn1cncn1)c1ccc(F)cc1F [FLUCONAZOLE]								8 µg/mL (≈ 26.1 µM)		1 µg/mL (≈ 3.27 µM)				
CCCCCCCC1O[C@@H]2[C@@H]3C[C@H]([C@@H]2O1)[C@@H](C(=O)NCCNC(=N)NCc1ccccc1)[C@@H]3C(=O)NCCNC(=N)NCc1ccccc1.Cl.Cl (some centres undefined)		8 µg/mL	> 50 µg/mL	32 µg/mL	1 µg/mL	> 32 µg/mL	2 µg/mL	2 µg/mL	> 32 µg/mL	128 µg/mL	1 µg/mL	2 µg/mL	2 µg/mL	zone of inhibition at 50 µg/disc (Staphylococcus aureus [6]): 17 mm; zone of inhibition at 50 µg/disc (Pseudomonas aeruginosa [7]): 13 mm; zone of inhibition at 50 µg/disc (Acinetobacter baumannii [17]): 10 mm; zone of inhibition at 50 µg/disc (Enterococcus faecium): 18 mm; zone of inhibition at 50 µg/disc (Klebsiella pneumoniae [15]): 15 mm
CC/C(=C(\c1ccccc1)c1ccc(OCCN(C)C)cc1)c1ccccc1 [TAMOXIFEN]			13 µg/mL (≈ 35 µM)											
CN[C@H](CC(C)C)C(=O)N[C@H]1C(=O)N[C@@H](CC(N)=O)C(=O)N[C@H]2C(=O)N[C@H]3C(=O)N[C@H](C(=O)N[C@H](C(=O)O)c4cc(O)cc(O)c4-c4cc3ccc4O)[C@H](O)c3ccc(c(Cl)c3)Oc3cc2cc(c3O[C@@H]2O[C@H](CO)[C@@H](O)[C@H](O)[C@H]2O[C@H]2C[C@](C)(N)[C@H](O)[C@H](C)O2)Oc2ccc(cc2Cl)[C@H]1O [VANCOMYCIN]											> 64 µg/mL		1 µg/mL (≈ 0.69 µM)	
CCCCCCCCCCCCCCCC1O[C@@H]2[C@@H]3C[C@H]([C@@H]2O1)[C@@H](C(=O)NCCNC(=N)N)[C@@H]3C(=O)NCCNC(=N)N.Cl.Cl (some centres undefined)														MIC (Staphylococcus aureus [18]): 1 µg/mL
CCCCCCCCCCCCCCCC1O[C@@H]2[C@@H]3C[C@H]([C@@H]2O1)[C@@H](C(=O)NCCNC(=N)NCc1ccccc1)[C@@H]3C(=O)NCCNC(=N)NCc1ccccc1.Cl.Cl (some centres undefined)		> 128 µg/mL	7.8 µg/mL	> 128 µg/mL	0.25 µg/mL	> 128 µg/mL	0.5 µg/mL		> 128 µg/mL		0.5 µg/mL	0.25 µg/mL	1 µg/mL	
Cl.Cl.Cl.N=C(N)NCCNC(=O)[C@@H]1[C@@H]2C[C@@H]([C@H]3OC(CCCCCCCCCCCN)O[C@@H]23)[C@H]1C(=O)NCCNC(=N)N (some centres undefined)		> 32 µg/mL	> 50 µg/mL	> 32 µg/mL	16 µg/mL	> 32 µg/mL	8 µg/mL		> 32 µg/mL		8 µg/mL	16 µg/mL	8 µg/mL	zone of inhibition at 50 µg/disc (Staphylococcus aureus [6]): 14 mm; zone of inhibition at 50 µg/disc (Pseudomonas aeruginosa [7]): 12 mm; zone of inhibition at 50 µg/disc (Acinetobacter baumannii [17]): 12 mm; zone of inhibition at 50 µg/disc (Klebsiella pneumoniae [15]): 14.5 mm
CCCCCCCC1O[C@@H]2[C@@H]3C[C@H]([C@@H]2O1)[C@@H](C(=O)NCCNC(=O)c1ccc(C(=O)NC(=N)N)[nH]1)[C@@H]3C(=O)NCCNC(=O)c1ccc(C(=O)NC(=N)N)[nH]1.Cl.Cl (some centres undefined)		> 128 µg/mL	> 100 µg/mL	> 128 µg/mL	> 128 µg/mL	> 128 µg/mL	> 128 µg/mL		> 128 µg/mL		128 µg/mL	> 128 µg/mL	> 128 µg/mL	
Cl.Cl.N=C(N)NCCNC(=O)[C@@H]1[C@@H]2C[C@@H]([C@@H](OCc3ccc(C(F)(F)F)cc3)[C@H]2OCc2ccc(C(F)(F)F)cc2)[C@H]1C(=O)NCCNC(=N)N														MIC (Escherichia coli [19]): 8 µg/mL; MIC (Pseudomonas aeruginosa [20]): 8 µg/mL; MIC (Staphylococcus aureus [18]): 8 µg/mL
CCCNc1ccc2c3c(cccc13)C(=O)N(CCCCCCCCCCCC1O[C@@H]3[C@@H]4C[C@H]([C@@H]3O1)[C@@H](C(=O)NCCNC(=N)N)[C@@H]4C(=O)NCCNC(=N)N)C2=O.Cl.Cl (some centres undefined)	Active	> 32 µg/mL	> 50 µg/mL	> 32 µg/mL	4 µg/mL	> 32 µg/mL	4 µg/mL	0.25 µg/mL	> 32 µg/mL	128 µg/mL	2 µg/mL	1 µg/mL	1 µg/mL	Drug uptake [3]: Active; Drug uptake [1]: Active; Drug uptake [10]: Active
